Measured values: ChEMBL document CHEMBL4425095, “Novel Cephalosporins Selectively Active on Nonreplicating Mycobacterium tuberculosis” (J Med Chem, 2016)
≈ marks a conversion by molar mass, not a printed value.

Assays:
Format in all cases: functional
[1] = tested on: Mycobacterium tuberculosis; test: Antimycobacterial activity against non-replicating Mycobacterium tuberculosis mc2 6220 harboring panCD/lysA deletion mutant incubated for 7 days measured at OD580 = 0.1 by two-fold serial dilution method
How it was run: (§1)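 M. tuberculosis mc26220 washed twice in PBS-tyloxapol and resuspended in Sauton's-based nonreplicating medium (pH 5.0, butyrate 0.05%, BSA, tyloxapol, lysine, pantothenate, 0.5 mM NaNO2). Incubated at 1% O2, 5% CO2 with 2-fold serially diluted compound from DMSO. After 3 days, diluted 5-fold in fresh replicating medium for outgrowth at 20% O2. Reported as MIC90.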

[2] = tested on: Mycobacterium tuberculosis; test: Antimycobacterial activity against non-replicating Mycobacterium tuberculosis mc2 6220 harboring panCD/lysA deletion mutant incubated for 7 days measured at OD580 = 0.01 by two-fold serial dilution method; how it was run: as §1
[3] = tested on: Mycobacterium tuberculosis; test: Antimycobacterial activity against replicating Mycobacterium tuberculosis mc2 6220 harboring panCD/lysA deletion mutant by two-fold serial dilution method
How it was run: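 M. tuberculosis mc26220 in replicating medium supplemented with glycerol (final 0.5%), OADC, casamino acids 0.05%, lysine 240 μg/mL and pantothenate 24 μg/mL. Exposed to 2-fold serially diluted compound from DMSO. OD580 read after 7 days at 20% O2, 5% CO2. Reported as MIC90.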

SMILES	MIC90 [1] [µg/mL]	MIC90 [2] [µg/mL]	MIC90 [3] [µg/mL]
CCCN(O)C(=O)C1=C(C)CS[C@@H]2[C@H](NC(=O)COc3ccccc3)C(=O)N12	>40.55	>40.55	>100
COC(=O)C1=C(C)CS[C@@H]2[C@H](NC(=O)COc3ccccc3)C(=O)N12	2.93 (≈ 8.08 µM)	2.07 (≈ 5.71 µM)	>100
CCCCOC(=O)C1=C(C)CS[C@@H]2[C@H](NC(=O)CCc3ccc(OC)cc3)C(=O)N12	0.26 (≈ 0.601 µM)	0.24 (≈ 0.555 µM)	>100
CCCc1noc(C2=C(C)CS[C@@H]3[C@H](NC(=O)Cc4ccccc4)C(=O)N23)n1	1.04 (≈ 2.61 µM)		>100
CC1=C(C(=O)OCc2ccccc2)N2C(=O)[C@@H](NC(=O)COc3ccc(Cl)cc3)[C@H]2SC1	8.07 (≈ 17.1 µM)	0.87 (≈ 1.84 µM)	>100
COC[C@H]1C(C)=CS[C@@H]2[C@H](NC(=O)COc3ccccc3)C(=O)N21	>34.84	>34.84	>87.82
C#CCNC(=O)C1=C(C)CS[C@@H]2[C@H](NC(=O)COc3ccccc3)C(=O)N12	>38.54	>38.54	>100
CC1=C(c2nc(C)no2)N2C(=O)[C@@H](NC(=O)Cc3ccc(Cl)cc3)[C@H]2SC1	1.13 (≈ 2.79 µM)		>100
CCCCOC(=O)C1C(C)=CS[C@@H]2[C@H](NC(=O)COc3ccccc3)C(=O)N12 (stereo partly drawn)	1.28 (≈ 3.16 µM)	0.79 (≈ 1.95 µM)	>100
COC(=O)C1=C(C)CS[C@@H]2[C@H](NC(=O)[C@H](N)c3ccccc3)C(=O)N12	61.78 (≈ 171 µM)		>100
COc1ccc(CCC(=O)N[C@@H]2C(=O)N3C(C(=O)O)=C(C)CS[C@H]23)cc1	>37.64	>37.64	>100
CCC(C)OC(=O)C1=C(C)CS[C@@H]2[C@H](NC(=O)CCc3ccc(OC)cc3)C(=O)N12 (stereo partly drawn)	2.95 (≈ 6.82 µM)	1.57 (≈ 3.63 µM)	>100
CC1=C(C(=O)O)N2C(=O)[C@@H](NC(=O)CCc3ccc(Br)cc3)[C@H]2SC1	>42.53	>42.53	96.13 (≈ 226 µM)
COC(=O)C1=C(C)CS[C@@H]2[C@H](NC(=O)COc3ccc(OC)cc3)C(=O)N12	4.28 (≈ 10.9 µM)	2.01 (≈ 5.12 µM)	>100
COC(=O)C1=C(C)CS[C@@H]2[C@H](NC(=O)COc3ccc(Cl)cc3)C(=O)N12	1.25 (≈ 3.15 µM)	0.95 (≈ 2.39 µM)	>100
CCCc1noc(C2=C(C)CS[C@@H]3[C@H](NC(=O)CCc4ccc(Cl)cc4)C(=O)N23)n1			>100
CCCOC(=O)C1=C(C)CS[C@@H]2[C@H](NC(=O)COc3ccc(OC)cc3)C(=O)N12	0.81 (≈ 1.93 µM)	0.39 (≈ 0.927 µM)	>100
CCOC(=O)C1=C(C)CS[C@@H]2[C@H](NC(=O)CCc3ccc(OC)cc3)C(=O)N12	0.51 (≈ 1.26 µM)	0.4 (≈ 0.989 µM)	21.37 (≈ 52.8 µM)
CCCc1noc(C2=C(C)CS[C@@H]3[C@H](NC(=O)Cc4ccc(C)cc4)C(=O)N23)n1	0.64 (≈ 1.55 µM)		>100
CC1=CS[C@@H]2[C@H](NC(=O)COc3ccccc3)C(=O)N2[C@H]1COS(=O)(=O)c1ccc(Br)cc1	>55.34	>55.34	>83.24
CCCCOC(=O)C1=C(C)CS[C@@H]2[C@H](NC(=O)CCc3ccccc3)C(=O)N12	<0.24	0.21 (≈ 0.522 µM)	>100
COc1ccc(CCC(=O)N[C@@H]2C(=O)N3C(C(=O)OCc4ccccc4)=C(C)CS[C@H]23)cc1	0.42 (≈ 0.9 µM)	0.39 (≈ 0.836 µM)	>100
CC1=C(C(=O)O)N2C(=O)[C@@H](NC(=O)c3ccc(Cl)cc3)[C@H]2SC1	>35.28	>35.28	>100
CCCCOC(=O)C1=C(C)CS[C@@H]2[C@H](NC(=O)COc3ccc(Cl)cc3)C(=O)N12	1.01 (≈ 2.3 µM)	0.43 (≈ 0.98 µM)	>100
CCCc1noc(C2=C(C)CS[C@@H]3[C@H](NC(=O)CCc4ccc(F)cc4)C(=O)N23)n1	0.91 (≈ 2.11 µM)	0.48 (≈ 1.11 µM)	>100
COc1ccc(CCC(=O)N[C@@H]2C(=O)N3C(c4nc(C)no4)=C(C)CS[C@H]23)cc1	1.68 (≈ 4.05 µM)	1.13 (≈ 2.73 µM)	>100

SMILES	MIC90 [1] [µg/mL]	MIC90 [2] [µg/mL]	MIC90 [3] [µg/mL]
COc1ccc(CC(=O)N[C@@H]2C(=O)N3C(c4nc(C)no4)=C(C)CS[C@H]23)cc1	3.25 (≈ 8.12 µM)		>100
COc1ccc(CCC(=O)N[C@@H]2C(=O)N3C(C(=O)OC4CCCC4)=C(C)CS[C@H]23)cc1	0.96 (≈ 2.16 µM)	0.84 (≈ 1.89 µM)	44.33 (≈ 99.7 µM)
CCCOC(=O)C1=C(C)CS[C@@H]2[C@H](NC(=O)CCc3ccc(OC)cc3)C(=O)N12	<0.2	<0.2	>100
CCCCOC(=O)C1=C(C)CS[C@@H]2[C@H](NC(=O)CCc3ccc(Cl)cc3)C(=O)N12	1.24 (≈ 2.84 µM)	0.72 (≈ 1.65 µM)	>100
CC1=C(c2nc(C)no2)N2C(=O)[C@@H](NC(=O)Cc3ccc(Cl)c(Cl)c3)[C@H]2SC1	0.28 (≈ 0.637 µM)		>100
CCSC(=O)N[C@@H]1C(=O)N2C(c3nc(C)no3)=C(C)CS[C@H]12	1.84 (≈ 5.4 µM)		>100
C=CC1=C(C(=O)O)N2C(=O)[C@@H](NC(=O)/C(=N\O)c3csc(N)n3)[C@H]2SC1	>100	77.84 (≈ 197 µM)	4.11 (≈ 10.4 µM)
CCCOC(=O)C1=C(C)CS[C@@H]2[C@H](NC(=O)CCc3ccccc3)C(=O)N12	1.24 (≈ 3.19 µM)	0.6 (≈ 1.54 µM)	53.64 (≈ 138 µM)
COc1ccc(OCC(=O)N[C@@H]2C(=O)N3C(C(=O)OCc4ccccc4)=C(C)CS[C@H]23)cc1	2.53 (≈ 5.4 µM)	1.54 (≈ 3.29 µM)	>100
CC1=C(c2nc(C)no2)N2C(=O)[C@@H](NC(=O)COc3ccc(Cl)cc3)[C@H]2SC1	1.72 (≈ 4.09 µM)	1.2 (≈ 2.85 µM)	>100
CCOC(=O)C1=C(C)CS[C@@H]2[C@H](NC(=O)COc3ccc(OC)cc3)C(=O)N12	0.89 (≈ 2.19 µM)	0.53 (≈ 1.3 µM)	47.1 (≈ 116 µM)
CCCOC(=O)C1=C(C)CS[C@@H]2[C@H](NC(=O)COc3ccc(Cl)cc3)C(=O)N12	1.34 (≈ 3.15 µM)	0.66 (≈ 1.55 µM)	>100
CC1=C(c2nc(C)no2)N2C(=O)[C@@H](NC(=O)Cc3ccccc3)[C@H]2SC1	1.61 (≈ 4.35 µM)		>100
CC1=C(C(N)=O)N2C(=O)[C@@H](NC(=O)COc3ccccc3)[C@H]2SC1	>100	59.68 (≈ 172 µM)	>100
CC1=C(C(=O)O)N2C(=O)[C@@H](NC(=O)COc3ccccc3)[C@H]2SC1	>34.84	>34.84	>100
CCCc1noc(C2=C(C)CS[C@@H]3[C@H](NC(=O)Cc4ccc(OC)cc4)C(=O)N23)n1	0.77 (≈ 1.8 µM)		>100
CCCc1noc(C2=C(C)CS[C@@H]3[C@H](NC(=O)CCc4ccc(C)cc4)C(=O)N23)n1	2.32 (≈ 5.44 µM)	0.98 (≈ 2.3 µM)	>100
CCCc1noc(C2=C(C)CS[C@@H]3[C@H](NC(=O)CCc4ccc(OC)cc4)C(=O)N23)n1	0.67 (≈ 1.51 µM)	0.37 (≈ 0.836 µM)	>100
CCOC(=O)C1=C(C)CS[C@@H]2[C@H](NC(=O)COc3ccc(Cl)cc3)C(=O)N12	2.38 (≈ 5.79 µM)	1.07 (≈ 2.6 µM)	>100
CCCCOC(=O)C1=C(C)CS[C@@H]2[C@H](NC(=O)COc3ccc(OC)cc3)C(=O)N12	1.12 (≈ 2.58 µM)	0.71 (≈ 1.63 µM)	>100
CC1=C(c2nc(C)no2)N2C(=O)[C@@H](NC(=O)[C@H](N)c3ccccc3)[C@H]2SC1	44.05 (≈ 114 µM)		>100
COC(=O)C1=C(C)CS[C@@H]2[C@H](NC(=O)[C@H](NC(=O)OC(C)(C)C)c3ccccc3)C(=O)N12	18.07 (≈ 39.2 µM)	16.51 (≈ 35.8 µM)	>100
CCCOC(=O)C1=C(C)CS[C@@H]2[C@H](NC(=O)[C@H](N)c3ccccc3)C(=O)N12	15.46 (≈ 39.7 µM)		>100
CC1=C(c2nc(C)no2)N2C(=O)[C@@H](NC(=O)OCC(C)(C)C)[C@H]2SC1	1.03 (≈ 2.81 µM)		>100
CC1=C(c2nc(C)no2)N2C(=O)[C@@H](NC(=O)Cc3ccc(C)cc3)[C@H]2SC1	1.75 (≈ 4.55 µM)		>100
